Among the data in ChEMBL document CHEMBL2069269, “Anti-inflammatory Effect of a Cell-Penetrating Peptide Targeting the Nrf2/Keap1 Interaction” (2012) are inhibition, Activity and fold change (FC) values, retold here.

The target of experiment [1] is Kelch-like ECH-associated protein 1 (Homo sapiens) (UniProt Q14145). Description: Inhibition of Keap1 interaction with Nrf2 in human THP1 cells assessed as increase in HO-1 mRNA expression at 100 uM from 3 to 6 hrs by qRT-PCR analysis. It counts as cell-based. As to conditions: THP-1. The procedure, abridged:
(§1)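 Human THP-1 monocytes were incubated with peptide over a time course. HO-1 mRNA was measured by qRT-PCR and normalised to GAPDH mRNA. Data are means ± SEM, n = 3. A dose series of 7.5, 18.75, 37.5 and 75 μM was also tested by the same read-out.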
(In qPCR the cycle at which signal appears reflects the starting amount.)

Experiment [2] has as its system THP-1. Description: Upregulation of Nrf2 mRNA expression in human THP1 cells at 100 uM by qRT-PCR analysis. Format: functional, cell-based.
For experiment [3], the target named is Kelch-like ECH-associated protein 1 (Homo sapiens) (UniProt Q14145). Description: Inhibition of Keap1 interaction with Nrf2 in human THP1 cells assessed as increase in HO-1 protein expression by Western blot analysis. It counts as cell-based. As to conditions: THP-1. The essentials: (§2)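 THP-1 monocytes were treated with peptide or the scrambled-sequence control peptide over a time course. HO-1 protein was assessed by Western blot. The blot shown is representative of n = 3 experiments.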
Sequence of Kelch-like ECH-associated protein 1 (Homo sapiens) (Q14145 whole entry): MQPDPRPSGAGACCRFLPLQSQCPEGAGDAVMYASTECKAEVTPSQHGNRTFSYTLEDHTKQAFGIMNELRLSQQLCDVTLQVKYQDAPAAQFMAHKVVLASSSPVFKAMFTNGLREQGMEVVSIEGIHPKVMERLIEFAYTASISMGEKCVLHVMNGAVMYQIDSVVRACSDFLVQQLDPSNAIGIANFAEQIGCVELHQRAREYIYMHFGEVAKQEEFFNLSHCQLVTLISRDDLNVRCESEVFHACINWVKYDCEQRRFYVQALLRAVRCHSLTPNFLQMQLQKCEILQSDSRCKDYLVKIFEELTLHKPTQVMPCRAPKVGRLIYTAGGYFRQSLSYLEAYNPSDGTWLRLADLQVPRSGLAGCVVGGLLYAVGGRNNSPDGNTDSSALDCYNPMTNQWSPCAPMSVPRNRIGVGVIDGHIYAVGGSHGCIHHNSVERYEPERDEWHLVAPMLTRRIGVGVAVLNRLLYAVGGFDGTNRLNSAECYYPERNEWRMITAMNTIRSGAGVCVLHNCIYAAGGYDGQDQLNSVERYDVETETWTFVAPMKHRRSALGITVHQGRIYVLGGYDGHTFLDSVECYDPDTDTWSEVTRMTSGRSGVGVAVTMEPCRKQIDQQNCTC

The target is the same in experiment [4]. Description: Inhibition of Keap1 interaction with Nrf2 in human THP1 cells assessed as increase in HO-1 mRNA expression at 75 uM at 6 hrs by qRT-PCR analysis relative to control. It counts as cell-based. As to conditions: THP-1. The procedure, abridged:
as §1

Experiment [5] has as its system THP-1. Description: Antiinflammatory activity in human THP1 cells assessed as inhibition of LPS-induced TNFalpha mRNA expression at 100 uM incubated for 4 hrs prior to LPS-stimulation measured after 3 hrs by qRT-PCR analysis.
The target of experiment [6] is Kelch-like ECH-associated protein 1 (Homo sapiens) (UniProt Q14145). Description: Inhibition of Keap1 interaction with Nrf2 in human THP1 cells assessed as increase in HO-1 protein expression at 37.5 uM by Western blot analysis. Format: cell-based. The conditions noted are these: THP-1. (In general: Immunoblotting shows a protein as a band on a membrane.)
Experiment [7] has the same target. The experiment can be described thus: Inhibition of Keap1 interaction with Nrf2 in human THP1 cells assessed as increase in Nrf2 protein expression at 100 uM after 3 hrs by Western blot analysis. Format: cell-based. As to conditions: THP-1. The procedure, abridged:
(§3)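 THP-1 cells were incubated with peptide over a time course, alongside a peptide scrambled in the Keap1-binding 14mer region. Nrf2 protein was detected in cell lysates by Western blot.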

The target is the same in experiment [8]. The experiment can be described thus: Inhibition of Keap1 interaction with Nrf2 in human THP1 cells assessed as increase in HO-1 protein expression at 100 uM at 12 hrs by Western blot analysis. Format: cell-based. As to conditions: THP-1. The essentials: as §2
Experiment [9] shares this target. Description: Inhibition of Keap1 interaction with Nrf2 in human THP1 cells assessed as increase in HO-1 mRNA expression at 100 uM from 2 to 8 hrs by qRT-PCR analysis. Format: cell-based. As to conditions: THP-1. The procedure, abridged: as §1
For experiment [10] the target is unchanged. The experiment can be described thus: Inhibition of Keap1 interaction with Nrf2 in human THP1 cells assessed as increase in HO-1 protein expression at 100 uM at 9 to 16 hrs by Western blot analysis. It counts as cell-based. The conditions noted are these: THP-1. The essentials: as §2
Experiment [11] has the same target. Description: Inhibition of Keap1 interaction with Nrf2 in human THP1 cells assessed as increase in Nrf2 protein expression at 100 uM from 1 to 6 hrs by Western blot analysis. Format: cell-based. The conditions noted are these: THP-1. The procedure, abridged: as §3

Each structure is given as a SMILES string. Calls of active or inactive are those of the source. The calls are words filed in the database; no cut-off is given here. Where a SMILES comes first, the peptide text is derived from it.

Usually inhibition stands for the share of the control response that was lost under treatment. With `CC(C)C[C@H](NC(=O)[C@H](CCCNC(=N)N)NC(=O)[C@H](CCCNC(=N)N)NC(=O)[C@H](CCCNC(=N)N)NC(=O)[C@H](CCC(N)=O)NC(=O)[C@H](CCCNC(=N)N)NC(=O)[C@H](CCCNC(=N)N)NC(=O)[C@H](CCCCN)NC(=O)[C@H](CCCCN)NC(=O)[C@H](CCCNC(=N)N)NC(=O)CNC(=O)[C@@H](N)Cc1ccc(O)cc1)C(=O)N[C@@H](CC(=O)O)C(=O)N[C@@H](CCC(=O)O)C(=O)N[C@@H](CCC(=O)O)C(=O)N[C@H](C(=O)NCC(=O)N[C@@H](CCC(=O)O)C(=O)N[C@@H](Cc1ccccc1)C(=O)N[C@@H](CC(C)C)C(=O)N1CCC[C@H]1C(=O)O)[C@@H](C)O`, the inhibition entry in experiment [1] is “Active”.
As for `CC[C@H](C)[C@H](NC(=O)[C@@H]1CCCN1C(=O)[C@H](CC(C)C)NC(=O)[C@H](Cc1ccccc1)NC(=O)[C@H](CCC(=O)O)NC(=O)CNC(=O)[C@@H](NC(=O)[C@H](CCC(=O)O)NC(=O)[C@H](CCC(=O)O)NC(=O)[C@H](CC(=O)O)NC(=O)[C@H](CC(C)C)NC(=O)[C@H](CCC(N)=O)NC(=O)[C@H](CC(C)C)NC(=O)[C@H](CCCNC(=N)N)NC(=O)[C@H](CCCNC(=N)N)NC(=O)[C@H](CCCNC(=N)N)NC(=O)[C@H](CCC(N)=O)NC(=O)[C@H](CCCNC(=N)N)NC(=O)[C@H](CCCNC(=N)N)NC(=O)[C@H](CCCCN)NC(=O)[C@H](CCCCN)NC(=O)[C@H](CCCNC(=N)N)NC(=O)CNC(=O)[C@@H](N)Cc1ccc(O)cc1)[C@@H](C)O)C(=O)N[C@@H](CCC(N)=O)C(=O)O`, in the experiment with THP-1 [2], the outcome was inactive. Further, in experiment [3], the inhibition entry is “Dose-dependent effect”. Moreover, the fold change (FC) in [4] was 24. The inhibition at 100 µM in the experiment with THP-1 [5] was found to be 61%. Further, the inhibition result in experiment [1] was “inactive”. Besides, the inhibition entry in experiment [6], in experiment [7] and in experiment [8] was “Active” in each case.
For the compound `CC(C)C[C@H](NC(=O)[C@H](Cc1ccccc1)NC(=O)[C@H](CCC(=O)O)NC(=O)CNC(=O)[C@@H](NC(=O)[C@H](CCC(=O)O)NC(=O)[C@H](CCC(=O)O)NC(=O)[C@H](CC(=O)O)NC(=O)[C@H](CC(C)C)NC(=O)[C@H](CCC(N)=O)NC(=O)[C@H](CC(C)C)NC(=O)[C@H](CCC(N)=O)NC(=O)[C@H](C)NC(=O)[C@H](Cc1ccccc1)NC(=O)[C@H](Cc1ccccc1)NC(=O)[C@H](C)NC(=O)[C@H](CCCNC(=N)N)NC(=O)[C@H](CCCNC(=N)N)NC(=O)[C@H](CCCNC(=N)N)NC(=O)[C@H](CCC(N)=O)NC(=O)[C@H](CCCNC(=N)N)NC(=O)[C@H](CCCNC(=N)N)NC(=O)[C@H](CCCCN)NC(=O)[C@H](CCCCN)NC(=O)[C@H](CCCNC(=N)N)NC(=O)CNC(=O)[C@@H](N)Cc1ccc(O)cc1)[C@@H](C)O)C(=O)O` (H-YGRKKRRQRRRAFFAQLQLDEETGEFL-OH), the inhibition result in experiment [1] was “inactive”.
With `CC[C@H](C)[C@H](NC(=O)[C@@H]1CCCN1C(=O)[C@H](CC(C)C)NC(=O)[C@H](Cc1ccccc1)NC(=O)[C@H](CCC(=O)O)NC(=O)CNC(=O)[C@@H](NC(=O)[C@H](CCC(=O)O)NC(=O)[C@H](CCC(=O)O)NC(=O)[C@H](CC(=O)O)NC(=O)[C@H](CC(C)C)NC(=O)[C@H](CCC(N)=O)NC(=O)[C@@H](N)CC(C)C)[C@@H](C)O)C(=O)N[C@@H](CCC(N)=O)C(=O)O`, the inhibition result in experiment [9] was “inactive”.
With `CC[C@H](C)[C@H](NC(=O)[C@H](CC(=O)O)NC(=O)[C@@H](NC(=O)CNC(=O)[C@H](Cc1ccccc1)NC(=O)[C@H](CCC(=O)O)NC(=O)[C@H](CCCNC(=N)N)NC(=O)[C@H](CCCNC(=N)N)NC(=O)[C@H](CCCNC(=N)N)NC(=O)[C@H](CCC(N)=O)NC(=O)[C@H](CCCNC(=N)N)NC(=O)[C@H](CCCNC(=N)N)NC(=O)[C@H](CCCCN)NC(=O)[C@H](CCCCN)NC(=O)[C@H](CCCNC(=N)N)NC(=O)CNC(=O)[C@@H](N)Cc1ccc(O)cc1)[C@@H](C)O)C(=O)N[C@@H](CCC(N)=O)C(=O)N[C@@H](CC(C)C)C(=O)N[C@H](C(=O)N[C@@H](CCC(=O)O)C(=O)N1CCC[C@H]1C(=O)N[C@@H](CCC(N)=O)C(=O)N[C@@H](CC(C)C)C(=O)N[C@@H](CCC(=O)O)C(=O)O)[C@@H](C)CC` (H-YGRKKRRQRRREFGTDIQLIEPQLE-OH), the inhibition entry in experiment [10], in experiment [9] and in [11] was “inactive” throughout.
